Laboratory results reported in ChEMBL document CHEMBL4190305, “Dioxomorpholines and Derivatives from a Marine-Facultative Aspergillus Species” (J Nat Prod, 2017).
Active and inactive are the calls of the source. No cut-off for these calls is given here.

tested on: HCT-116; assay: Cytotoxicity against p53 null human HCT116 cells assessed as reduction in cell viability after 72 hrs by CellTiter 96 AQueous one solution cell proliferation assay; type: cell-based; settings: HCT-116, 72 h
How it was run: (§1)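 Cells seeded at 3000–4000 per well and grown 20 h, then medium replaced by 10% fetal bovine serum medium with test compound for 72 h. Viability read by MTS-type (CellTiter 96 AQueous One) absorbance at 490 nm, relative to untreated control cells; triplicate wells per condition.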

**Q.** How did the IC50 turn out when `C=CC(C)(C)c1[nH]c2ccccc2c1C[C@H](NC(=O)[C@@H](O)Cc1ccccc1)C(=O)O` was run?
**A.** > 50 µM

**Q.** How did the IC50 turn out when `C=CC(C)(C)[C@]1(C[C@H](NC(=O)[C@@H](O)Cc2ccccc2)C(=O)O)C(=O)Nc2c(O)cccc21` was run?
**A.** > 50 µM

**Q.** Which IC50 does the source give for `C=CC(C)(C)[C@]12Nc3c(O)cccc3[C@@]1(O)C[C@H]1C(=O)O[C@@H](Cc3ccccc3)C(=O)N12` here?
**A.** > 50 µM

species on record: Homo sapiens; assay: Cytotoxicity against human A549/DXR cells assessed as reduction in cell viability after 72 hrs by CellTiter 96 AQueous one solution cell proliferation assay; type: functional, cell-based; settings: not given; how it was run: as §1

**Q.** For `C=CC(C)(C)c1[nH]c2ccccc2c1C[C@H](NC(=O)[C@@H](O)Cc1ccccc1)C(=O)O`, which Activity is on record?
**A.** Dose-dependent effect

**Q.** How did the Activity turn out when `C=CC(C)(C)[C@]1(C[C@H](NC(=O)[C@@H](O)Cc2ccccc2)C(=O)O)C(=O)Nc2c(O)cccc21` was run?
**A.** Dose-dependent effect

**Q.** With `C=CC(C)(C)[C@]12Nc3c(O)cccc3[C@@]1(O)C[C@H]1C(=O)O[C@@H](Cc3ccccc3)C(=O)N12` as the compound, how does the Activity read?
**A.** Dose-dependent effect

tested on: MDA-MB-231; assay: Potentiation of doxorubicin-induced cytotoxicity against p53 CRISPR-Cas9 knockout human MDA-MB-231 cells assessed as decrease in cell viability at 10 uM after 72 hrs by CellTiter 96 AQueous one solution cell proliferation assay; type: functional, cell-based; settings: not given
How it was run: (§2)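 Seeded 3000–4000 cells/well, 20 h growth, then a range of doxorubicin concentrations alone or combined with 10 μM compound in 10% FBS medium for 72 h (DMSO vehicle). Viability by CellTiter 96 AQueous One at 490 nm versus untreated cells; triplicate wells, mean ± SEM of three independent experiments.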

**Q.** How did the Activity turn out when `C=CC(C)(C)c1[nH]c2ccccc2c1C[C@H](NC(=O)[C@@H](O)Cc1ccccc1)C(=O)O` was run?
**A.** Active

**Q.** For `C=CC(C)(C)[C@]1(C[C@H](NC(=O)[C@@H](O)Cc2ccccc2)C(=O)O)C(=O)Nc2c(O)cccc21`, which Activity is on record?
**A.** Active

**Q.** How did the Activity turn out when `C=CC(C)(C)[C@]12Nc3c(O)cccc3[C@@]1(O)C[C@H]1C(=O)O[C@@H](Cc3ccccc3)C(=O)N12` was run?
**A.** Active

tested on: A549; assay: Inhibition of calcein-AM efflux in human A549 cells at 10 uM after 1 hr by fluorescence assay; type: functional, cell-based; settings: not given
How it was run: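 Vybrant multidrug resistance kit: 500 000 cells/well cultured overnight, triplicate cultures pretreated 1 h with compound (verapamil 50 μg/mL, cyclosporine A 25 μg/mL as positive controls), then 0.25 μM calcein-AM for 30 min. Cells washed twice in cold medium; intracellular calcein fluorescence read at ex 494/em 517 nm, expressed as percent calcein retention.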

**Q.** For `C=CC(C)(C)c1[nH]c2ccccc2c1C[C@H](NC(=O)[C@@H](O)Cc1ccccc1)C(=O)O`, which inhibition is on record?
**A.** Active

**Q.** `C=CC(C)(C)[C@]1(C[C@H](NC(=O)[C@@H](O)Cc2ccccc2)C(=O)O)C(=O)Nc2c(O)cccc21` was tested. Which inhibition did it give?
**A.** Active

**Q.** How did the inhibition turn out when `C=CC(C)(C)[C@]12Nc3c(O)cccc3[C@@]1(O)C[C@H]1C(=O)O[C@@H](Cc3ccccc3)C(=O)N12` was run?
**A.** Active

tested on: U2OS; assay: Potentiation of doxorubicin-induced cytotoxicity against human U2OS cells assessed as decrease in cell viability at 10 uM after 72 hrs by CellTiter 96 AQueous one solution cell proliferation assay; type: functional, cell-based; settings: not given; how it was run: as §2

**Q.** `C=CC(C)(C)c1[nH]c2ccccc2c1C[C@H](NC(=O)[C@@H](O)Cc1ccccc1)C(=O)O` was tested. Which Activity did it give?
**A.** Active

**Q.** For `C=CC(C)(C)[C@]1(C[C@H](NC(=O)[C@@H](O)Cc2ccccc2)C(=O)O)C(=O)Nc2c(O)cccc21`, which Activity is on record?
**A.** Active

**Q.** How did the Activity turn out when `C=CC(C)(C)[C@]12Nc3c(O)cccc3[C@@]1(O)C[C@H]1C(=O)O[C@@H](Cc3ccccc3)C(=O)N12` was run?
**A.** Active

tested on: A549; assay: Potentiation of doxorubicin-induced cytotoxicity against human A549 cells assessed as decrease in cell viability at 10 uM after 72 hrs by CellTiter 96 AQueous one solution cell proliferation assay; type: functional, cell-based; settings: not given; how it was run: as §2

**Q.** With `C=CC(C)(C)c1[nH]c2ccccc2c1C[C@H](NC(=O)[C@@H](O)Cc1ccccc1)C(=O)O` as the compound, how does the Activity read?
**A.** Active

**Q.** With `C=CC(C)(C)[C@]1(C[C@H](NC(=O)[C@@H](O)Cc2ccccc2)C(=O)O)C(=O)Nc2c(O)cccc21` as the compound, how does the Activity read?
**A.** Active

**Q.** Which Activity does the source give for `C=CC(C)(C)[C@]12Nc3c(O)cccc3[C@@]1(O)C[C@H]1C(=O)O[C@@H](Cc3ccccc3)C(=O)N12` here?
**A.** Active

tested on: A549; assay: Cytotoxicity against human A549 cells assessed as reduction in cell viability after 72 hrs by CellTiter 96 AQueous one solution cell proliferation assay; type: cell-based; settings: A549, 72 h; how it was run: as §1

**Q.** Which IC50 does the source give for `C=CC(C)(C)c1[nH]c2ccccc2c1C[C@H](NC(=O)[C@@H](O)Cc1ccccc1)C(=O)O` here?
**A.** > 50 µM

**Q.** How did the IC50 turn out when `C=CC(C)(C)[C@]1(C[C@H](NC(=O)[C@@H](O)Cc2ccccc2)C(=O)O)C(=O)Nc2c(O)cccc21` was run?
**A.** > 50 µM

**Q.** How did the IC50 turn out when `C=CC(C)(C)[C@]12Nc3c(O)cccc3[C@@]1(O)C[C@H]1C(=O)O[C@@H](Cc3ccccc3)C(=O)N12` was run?
**A.** > 50 µM

tested on: HCT-116; assay: Cytotoxicity against human HCT116 cells harboring wild type p53 assessed as reduction in cell viability after 72 hrs by CellTiter 96 AQueous one solution cell proliferation assay; type: cell-based; settings: HCT-116, 72 h; how it was run: as §1

**Q.** For `C=CC(C)(C)c1[nH]c2ccccc2c1C[C@H](NC(=O)[C@@H](O)Cc1ccccc1)C(=O)O`, which IC50 is on record?
**A.** > 50 µM

**Q.** For `C=CC(C)(C)[C@]1(C[C@H](NC(=O)[C@@H](O)Cc2ccccc2)C(=O)O)C(=O)Nc2c(O)cccc21`, which IC50 is on record?
**A.** > 50 µM

**Q.** Which IC50 does the source give for `C=CC(C)(C)[C@]12Nc3c(O)cccc3[C@@]1(O)C[C@H]1C(=O)O[C@@H](Cc3ccccc3)C(=O)N12` here?
**A.** > 50 µM

species on record: Homo sapiens; assay: Inhibition of Pgp in human A549/DXR cells assessed as reduction in calcein-AM efflux after 1 hr by fluorescence assay; settings: not given

**Q.** For `C=CC(C)(C)c1[nH]c2ccccc2c1C[C@H](NC(=O)[C@@H](O)Cc1ccccc1)C(=O)O`, which inhibition is on record?
**A.** Dose-dependent effect

**Q.** For `C=CC(C)(C)[C@]1(C[C@H](NC(=O)[C@@H](O)Cc2ccccc2)C(=O)O)C(=O)Nc2c(O)cccc21`, which inhibition is on record?
**A.** Dose-dependent effect

**Q.** `C=CC(C)(C)[C@]12Nc3c(O)cccc3[C@@]1(O)C[C@H]1C(=O)O[C@@H](Cc3ccccc3)C(=O)N12` was tested. Which inhibition did it give?
**A.** Dose-dependent effect

tested on: U2OS; assay: Cytotoxicity against human U2OS cells assessed as reduction in cell viability after 72 hrs by CellTiter 96 AQueous one solution cell proliferation assay; type: cell-based; settings: not given; how it was run: as §1

**Q.** For `C=CC(C)(C)c1[nH]c2ccccc2c1C[C@H](NC(=O)[C@@H](O)Cc1ccccc1)C(=O)O`, which IC50 is on record?
**A.** > 50 µM

**Q.** How did the IC50 turn out when `C=CC(C)(C)[C@]1(C[C@H](NC(=O)[C@@H](O)Cc2ccccc2)C(=O)O)C(=O)Nc2c(O)cccc21` was run?
**A.** > 50 µM

**Q.** With `C=CC(C)(C)[C@]12Nc3c(O)cccc3[C@@]1(O)C[C@H]1C(=O)O[C@@H](Cc3ccccc3)C(=O)N12` as the compound, how does the IC50 read?
**A.** > 50 µM

tested on: MDA-MB-231; assay: Cytotoxicity against human MDA-MB-231 cells harboring p53 R280K mutant assessed as reduction in cell viability after 72 hrs by CellTiter 96 AQueous one solution cell proliferation assay; type: cell-based; settings: MDA-MB-231, 72 h; how it was run: as §1

**Q.** With `C=CC(C)(C)c1[nH]c2ccccc2c1C[C@H](NC(=O)[C@@H](O)Cc1ccccc1)C(=O)O` as the compound, how does the IC50 read?
**A.** > 50 µM

**Q.** `C=CC(C)(C)[C@]1(C[C@H](NC(=O)[C@@H](O)Cc2ccccc2)C(=O)O)C(=O)Nc2c(O)cccc21` was tested. Which IC50 did it give?
**A.** > 50 µM

**Q.** Which IC50 does the source give for `C=CC(C)(C)[C@]12Nc3c(O)cccc3[C@@]1(O)C[C@H]1C(=O)O[C@@H](Cc3ccccc3)C(=O)N12` here?
**A.** > 50 µM

tested on: SAOS-2; assay: Potentiation of doxorubicin-induced cytotoxicity against p53 null human Saos2 cells assessed as decrease in cell viability at 10 uM after 72 hrs by CellTiter 96 AQueous one solution cell proliferation assay; type: functional, cell-based; settings: not given; how it was run: as §2

**Q.** With `C=CC(C)(C)c1[nH]c2ccccc2c1C[C@H](NC(=O)[C@@H](O)Cc1ccccc1)C(=O)O` as the compound, how does the Activity read?
**A.** Active

**Q.** With `C=CC(C)(C)[C@]1(C[C@H](NC(=O)[C@@H](O)Cc2ccccc2)C(=O)O)C(=O)Nc2c(O)cccc21` as the compound, how does the Activity read?
**A.** Active

**Q.** For `C=CC(C)(C)[C@]12Nc3c(O)cccc3[C@@]1(O)C[C@H]1C(=O)O[C@@H](Cc3ccccc3)C(=O)N12`, which Activity is on record?
**A.** Active
